Reference: ChEMBL document CHEMBL3734675, “Synthesis, antimycobacterial and antibacterial activity of fluoroquinolone derivatives containing an 3-alkoxyimino-4-(cyclopropylanimo)methylpyrrolidine moiety” (2015)
In brackets after ≈: the same amount, converted by molar mass.

How the values were obtained:
Format in all cases: functional
[1] = test system: Enterococcus faecium; assay: Antibacterial activity against Enterococcus faecium 14-5 after 18 to 24 hrs by two-fold serial dilution method
Procedure, shortened: (§1)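 Twofold serial dilution in agar media against Gram-positive and Gram-negative strains. Plates incubated at 35 °C for 18–24 h. MIC read as the lowest compound concentration giving complete inhibition of bacterial growth.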

[2] = test system: Escherichia coli; assay: Antibacterial activity against extended-spectrum beta-lactamase producing Escherichia coli 14-2 after 18 to 24 hrs by two-fold serial dilution method; procedure, shortened: as §1
[3] = test system: Enterococcus faecium; assay: Antibacterial activity against Enterococcus faecium 14-2 after 18 to 24 hrs by two-fold serial dilution method; procedure, shortened: as §1
[4] = test system: Klebsiella pneumoniae; assay: Antibacterial activity against extended-spectrum beta-lactamase producing Klebsiella pneumoniae 14-17 after 18 to 24 hrs by two-fold serial dilution method; procedure, shortened: as §1
[5] = test system: Staphylococcus aureus; assay: Antibacterial activity against Staphylococcus aureus CMCC 26003 after 18 to 24 hrs by two-fold serial dilution method; procedure, shortened: as §1
[6] = test system: Staphylococcus epidermidis; assay: Antibacterial activity against methicillin-resistant Staphylococcus epidermidis 14-21 after 18 to 24 hrs by two-fold serial dilution method
Procedure, shortened: (§2)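 Agar media, standard twofold serial dilution. MIC is the lowest concentration giving complete inhibition of bacterial growth after incubation at 35 °C for 18–24 h. Ciprofloxacin and levofloxacin were run as comparators.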

[7] = test system: Staphylococcus epidermidis; assay: Antibacterial activity against methicillin-resistant Staphylococcus epidermidis 14-39 after 18 to 24 hrs by two-fold serial dilution method; procedure, shortened: as §2
[8] = test system: Escherichia coli; assay: Antibacterial activity against Escherichia coli 14-2 after 18 to 24 hrs by two-fold serial dilution method; procedure, shortened: as §1
[9] = test system: Pseudomonas aeruginosa; assay: Antibacterial activity against Pseudomonas aeruginosa 14-14 after 18 to 24 hrs by two-fold serial dilution method; procedure, shortened: as §1
[10] = test system: Staphylococcus epidermidis; assay: Antibacterial activity against methicillin-resistant Staphylococcus epidermidis 14-22 after 18 to 24 hrs by two-fold serial dilution method; procedure, shortened: as §2
[11] = test system: Escherichia coli; assay: Antibacterial activity against extended-spectrum beta-lactamase producing Escherichia coli 14-1 after 18 to 24 hrs by two-fold serial dilution method; procedure, shortened: as §1
[12] = test system: Pseudomonas aeruginosa; assay: Antibacterial activity against Pseudomonas aeruginosa 14-15 after 18 to 24 hrs by two-fold serial dilution method; procedure, shortened: as §1
[13] = test system: Streptococcus pneumoniae; assay: Antibacterial activity against methicillin-resistant Streptococcus pneumoniae ATCC 19615 after 18 to 24 hrs by two-fold serial dilution method; procedure, shortened: as §2
[14] = test system: Escherichia coli; assay: Antibacterial activity against Escherichia coli ATCC 25922 after 18 to 24 hrs by two-fold serial dilution method; procedure, shortened: as §1
[15] = test system: Staphylococcus aureus; assay: Antibacterial activity against methicillin-resistant Staphylococcus aureus 14-4 after 18 to 24 hrs by two-fold serial dilution method; procedure, shortened: as §2
[16] = test system: Enterococcus faecalis; assay: Antibacterial activity against Enterococcus faecalis 14-2 after 18 to 24 hrs by two-fold serial dilution method; procedure, shortened: as §1
[17] = test system: Escherichia coli; assay: Antibacterial activity against Escherichia coli 14-1 after 18 to 24 hrs by two-fold serial dilution method; procedure, shortened: as §1
[18] = test system: Staphylococcus aureus; assay: Antibacterial activity against methicillin-resistant Staphylococcus aureus 14-5 after 18 to 24 hrs by two-fold serial dilution method; procedure, shortened: as §2
[19] = test system: Staphylococcus epidermidis; assay: Antibacterial activity against methicillin-resistant Staphylococcus epidermidis 14-37 after 18 to 24 hrs by two-fold serial dilution method; procedure, shortened: as §2
[20] = test system: Staphylococcus aureus; assay: Antibacterial activity against methicillin-sensitive Staphylococcus aureus 14-1 after 18 to 24 hrs by two-fold serial dilution method; procedure, shortened: as §1
[21] = test system: Staphylococcus aureus; assay: Antibacterial activity against methicillin-sensitive Staphylococcus aureus 14-3 after 18 to 24 hrs by two-fold serial dilution method; procedure, shortened: as §1
[22] = test system: Mycobacterium tuberculosis; assay: Antimycobacterial activity against Mycobacterium tuberculosis H37Rv ATCC 27294 incubated for 7 days by microplate Alamar Blue assay; settings: H37Rv ATCC 27294, 168 h
Procedure, shortened: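 Fluorescence read-out. MIC is the lowest concentration that reduces fluorescence by at least 90% relative to the mean of replicate bacterium-only controls. Isoniazid and rifampicin were included as reference drugs.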

[23] = test system: Klebsiella pneumoniae; assay: Antibacterial activity against extended-spectrum beta-lactamase producing Klebsiella pneumoniae 14-18 after 18 to 24 hrs by two-fold serial dilution method; procedure, shortened: as §1
[24] = test system: Staphylococcus aureus; assay: Antibacterial activity against methicillin-sensitive Staphylococcus aureus 14-4 after 18 to 24 hrs by two-fold serial dilution method; procedure, shortened: as §1
[25] = test system: Klebsiella pneumoniae; assay: Antibacterial activity against extended-spectrum beta-lactamase producing Klebsiella pneumoniae 14-19 after 18 to 24 hrs by two-fold serial dilution method; procedure, shortened: as §1
[26] = test system: Klebsiella pneumoniae; assay: Antibacterial activity against Klebsiella pneumoniae 14-1 after 18 to 24 hrs by two-fold serial dilution method; procedure, shortened: as §1
[27] = test system: Klebsiella pneumoniae; assay: Antibacterial activity against Klebsiella pneumoniae 14-2 after 18 to 24 hrs by two-fold serial dilution method; procedure, shortened: as §1
[28] = test system: Enterococcus faecalis; assay: Antibacterial activity against Enterococcus faecalis 14-1 after 18 to 24 hrs by two-fold serial dilution method; procedure, shortened: as §1
[29] = test system: Klebsiella pneumoniae; assay: Antibacterial activity against Klebsiella pneumoniae 14-3 after 18 to 24 hrs by two-fold serial dilution method; procedure, shortened: as §1
[30] = test system: Pseudomonas aeruginosa; assay: Antibacterial activity against Pseudomonas aeruginosa 14-16 after 18 to 24 hrs by two-fold serial dilution method; procedure, shortened: as §1
[31] = test system: Pseudomonas aeruginosa; assay: Antibacterial activity against Pseudomonas aeruginosa ATCC 27853 after 18 to 24 hrs by two-fold serial dilution method; procedure, shortened: as §1
[32] = test system: Pseudomonas aeruginosa; assay: Antibacterial activity against Pseudomonas aeruginosa 14-9 after 18 to 24 hrs by two-fold serial dilution method; procedure, shortened: as §1
[33] = test system: Klebsiella pneumoniae; assay: Antibacterial activity against Klebsiella pneumoniae 14-4 after 18 to 24 hrs by two-fold serial dilution method; procedure, shortened: as §1
[34] = test system: Enterococcus faecium; assay: Antibacterial activity against Enterococcus faecium 14-6 after 18 to 24 hrs by two-fold serial dilution method; procedure, shortened: as §1
[35] = test system: Staphylococcus epidermidis; assay: Antibacterial activity against methicillin-sensitive Staphylococcus epidermidis 14-2 after 18 to 24 hrs by two-fold serial dilution method; procedure, shortened: as §1

Compound | MIC [1] [µg/mL] | MIC [2] [µg/mL] | MIC [3] [µg/mL] | MIC [4] [µg/mL] | MIC [5] [µg/mL] | MIC [6] [µg/mL] | MIC [7] [µg/mL] | MIC [8] [µg/mL] | MIC [9] [µg/mL] | MIC [10] [µg/mL] | MIC [11] [µg/mL] | MIC [12] [µg/mL] | MIC [13] [µg/mL] | MIC [14] [µg/mL] | MIC [15] [µg/mL] | MIC [16] [µg/mL] | MIC [17] [µg/mL] | MIC [18] [µg/mL] | MIC [19] [µg/mL] | MIC [20] [µg/mL] | also measured
CCO/N=C1/CN(c2nc3c(cc2F)c(=O)c(C(=O)O)cn3-c2nc(N)c(F)cc2F)CC1(C)CNC1CC1 (stereo not given) | 128 (≈ 235 µM) | > 128 | 128 (≈ 235 µM) | > 128 | 0.5 (≈ 0.917 µM) | 64 (≈ 117 µM) | 64 (≈ 117 µM) | 128 (≈ 235 µM) | 128 (≈ 235 µM) | 128 (≈ 235 µM) | 64 (≈ 117 µM) | 128 (≈ 235 µM) | 16 (≈ 29.3 µM) | 32 (≈ 58.7 µM) | 64 (≈ 117 µM) | 8 (≈ 14.7 µM) | > 128 | 64 (≈ 117 µM) | 128 (≈ 235 µM) | 32 (≈ 58.7 µM) | MIC [21]: 16 µg/mL (≈ 29.3 µM); MIC90 [22]: 27.7 µg/mL (≈ 50.9 µM); MIC [23]: > 128 µg/mL; MIC [24]: 4 µg/mL (≈ 7.33 µM); MIC [25]: > 128 µg/mL; MIC [26]: > 128 µg/mL; MIC [27]: > 128 µg/mL; MIC [28]: 64 µg/mL (≈ 117 µM); MIC [29]: > 128 µg/mL; MIC [30]: > 128 µg/mL; MIC [31]: 128 µg/mL (≈ 235 µM); MIC [32]: 64 µg/mL (≈ 117 µM); MIC [33]: > 128 µg/mL; MIC [34]: 64 µg/mL (≈ 117 µM); MIC [35]: 128 µg/mL (≈ 235 µM)
CO/N=C1/CN(c2nc3c(cc2F)c(=O)c(C(=O)O)cn3[C@@H]2C[C@@H]2F)CC1(C)CNC1CC1 (stereo not given in full) | 4 (≈ 8.67 µM) | > 128 | 4 (≈ 8.67 µM) | 64 (≈ 139 µM) | < 0.008 | 4 (≈ 8.67 µM) | 4 (≈ 8.67 µM) | > 128 | 64 (≈ 139 µM) | 4 (≈ 8.67 µM) | 16 (≈ 34.7 µM) | 64 (≈ 139 µM) | 0.5 (≈ 1.08 µM) | 1 (≈ 2.17 µM) | 4 (≈ 8.67 µM) | 1 (≈ 2.17 µM) | > 128 | 2 (≈ 4.33 µM) | 2 (≈ 4.33 µM) | 1 (≈ 2.17 µM) | MIC [21]: 1 µg/mL (≈ 2.17 µM); MIC90 [22]: 0.45 µg/mL (≈ 0.975 µM); MIC [23]: 64 µg/mL (≈ 139 µM); MIC [24]: 2 µg/mL (≈ 4.33 µM); MIC [25]: 32 µg/mL (≈ 69.3 µM); MIC [26]: 32 µg/mL (≈ 69.3 µM); MIC [27]: 64 µg/mL (≈ 139 µM); MIC [28]: 16 µg/mL (≈ 34.7 µM); MIC [29]: 128 µg/mL (≈ 277 µM); MIC [30]: 32 µg/mL (≈ 69.3 µM); MIC [31]: 16 µg/mL (≈ 34.7 µM); MIC [32]: 16 µg/mL (≈ 34.7 µM); MIC [33]: > 128 µg/mL; MIC [34]: 2 µg/mL (≈ 4.33 µM); MIC [35]: 16 µg/mL (≈ 34.7 µM)
CO/N=C1/CN(c2nc3c(cc2F)c(=O)c(C(=O)O)cn3-c2nc(N)c(F)cc2F)CC1CNC1CC1 (stereo not given) | 16 (≈ 30.9 µM) | > 128 | 32 (≈ 61.8 µM) | 64 (≈ 124 µM) | 0.25 (≈ 0.483 µM) | 64 (≈ 124 µM) | 16 (≈ 30.9 µM) | > 128 | 128 (≈ 247 µM) | 32 (≈ 61.8 µM) | 16 (≈ 30.9 µM) | 128 (≈ 247 µM) | 32 (≈ 61.8 µM) | 4 (≈ 7.73 µM) | 64 (≈ 124 µM) | 4 (≈ 7.73 µM) | > 128 | 16 (≈ 30.9 µM) | 64 (≈ 124 µM) | 16 (≈ 30.9 µM) | MIC [21]: 16 µg/mL (≈ 30.9 µM); MIC90 [22]: 24.3 µg/mL (≈ 46.9 µM); MIC [23]: 64 µg/mL (≈ 124 µM); MIC [24]: 16 µg/mL (≈ 30.9 µM); MIC [25]: 64 µg/mL (≈ 124 µM); MIC [26]: 32 µg/mL (≈ 61.8 µM); MIC [27]: 32 µg/mL (≈ 61.8 µM); MIC [28]: 16 µg/mL (≈ 30.9 µM); MIC [29]: > 128 µg/mL; MIC [30]: 64 µg/mL (≈ 124 µM); MIC [31]: 16 µg/mL (≈ 30.9 µM); MIC [32]: 32 µg/mL (≈ 61.8 µM); MIC [33]: > 128 µg/mL; MIC [34]: 32 µg/mL (≈ 61.8 µM); MIC [35]: 128 µg/mL (≈ 247 µM)
CCO/N=C1/CN(c2nc3c(cc2F)c(=O)c(C(=O)O)cn3-c2nc(N)c(F)cc2F)CC1CNC1CC1 (stereo not given) | 32 (≈ 60.2 µM) | > 128 | 64 (≈ 120 µM) | 128 (≈ 241 µM) | 0.125 (≈ 0.235 µM) | 128 (≈ 241 µM) | 64 (≈ 120 µM) | > 128 | 128 (≈ 241 µM) | 32 (≈ 60.2 µM) | 32 (≈ 60.2 µM) | 128 (≈ 241 µM) | 16 (≈ 30.1 µM) | 4 (≈ 7.53 µM) | 64 (≈ 120 µM) | 4 (≈ 7.53 µM) | > 128 | 8 (≈ 15.1 µM) | 64 (≈ 120 µM) | 16 (≈ 30.1 µM) | MIC [21]: 32 µg/mL (≈ 60.2 µM); MIC90 [22]: 22 µg/mL (≈ 41.4 µM); MIC [23]: 128 µg/mL (≈ 241 µM); MIC [24]: 32 µg/mL (≈ 60.2 µM); MIC [25]: 128 µg/mL (≈ 241 µM); MIC [26]: 64 µg/mL (≈ 120 µM); MIC [27]: 64 µg/mL (≈ 120 µM); MIC [28]: 128 µg/mL (≈ 241 µM); MIC [29]: 128 µg/mL (≈ 241 µM); MIC [30]: 128 µg/mL (≈ 241 µM); MIC [31]: 32 µg/mL (≈ 60.2 µM); MIC [32]: 32 µg/mL (≈ 60.2 µM); MIC [33]: > 128 µg/mL; MIC [34]: 128 µg/mL (≈ 241 µM); MIC [35]: > 128 µg/mL
